Experimental data taken from ChEMBL document CHEMBL2396584, “Semisynthesis, cytotoxicity, antiviral activity, and drug interaction liability of 7-O-methylated analogues of flavonolignans from milk thistle” (Bioorg Med Chem, 2013).
Activity calls are given as the source filed them. The rule behind the calls is not given here.

Tests used:
[1] = Inhibition of UGT in human liver microsomes using 4-methylumbelliferone as substrate after 10 mins by fluorescence analysis; type: ADME, Microsome
Procedure, shortened: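 Pooled human liver microsomes (0.4 mg/mL) were incubated with 4-MU (100 μM), compound at 10 or 100 μM, 0.05% BSA, and 0.1 M Tris–HCl pH 7.5 with 5 mM MgCl2. The reaction was started with UDPGA (4 mM), and 4-MU depletion was followed by fluorescence over 10 min. Vehicle was 0.2% MeOH and diclofenac (400 μM) was the positive control. Data are means ± SD of triplicate incubations.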

Hepatitis C virus [2] = assay: Antiviral activity against HCV JFH-1 infected in human Huh7.5.1 cells assessed as viral core protein expression at 0.8 to 8 uM after 72 hrs by Western blot analysis; type: functional, organism-based; conditions: Hepacivirus hominis, Huh-7
[3] = Cytotoxicity against human Huh7.5.1 cells after 72 hrs; type: functional, cell-based; conditions: Huh-7, 72 h
Procedure, shortened: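 Huh7.5.1 hepatoma cells were seeded at 10,000 per well and incubated overnight. They were then exposed to nine concentrations from 0 to 62.5 μM. Viability was read after 72 h with an ATPlite assay. Each point was run in three replicates, and IC50 was derived by linear regression.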

Hepatitis C virus [4] = assay: Antiviral activity against HCV JFH-1 infected in human Huh7.5.1 cells assessed as viral core protein expression at 12.4 to 124.2 uM after 72 hrs by Western blot analysis; type: functional, organism-based; conditions: Hepacivirus hominis, Huh-7
Hepatitis C virus [5] = assay: Antiviral activity against HCV JFH-1 infected in human Huh7.5.1 cells assessed as viral core protein expression at 1.6 to 16.1 uM after 72 hrs by Western blot analysis; type: functional, organism-based; conditions: Hepacivirus hominis, Huh-7
Hepatitis C virus [6] = assay: Antiviral activity against HCV JFH-1 infected in human Huh7.5.1 cells assessed as viral core protein expression at 6.2 to 62.1 uM after 72 hrs by Western blot analysis; type: functional, organism-based; conditions: Hepacivirus hominis, Huh-7
Hepatitis C virus [7] = assay: Antiviral activity against HCV JFH-1 infected in human Huh7.5.1 cells assessed as viral core protein expression at 6 to 60.3 uM after 72 hrs by Western blot analysis; type: functional, organism-based; conditions: Hepacivirus hominis, Huh-7
Cytochrome P450 2C9 = Cytochrome P450 2C9 (Homo sapiens, UniProt P11712); assay: Inhibition of CYP2C9 in human liver microsomes using (S)-warfarin as substrate after 30 mins; type: ADME, Microsome; conditions: 0.5 h
Cytochrome P450 2C9, sequence (P11712 whole entry): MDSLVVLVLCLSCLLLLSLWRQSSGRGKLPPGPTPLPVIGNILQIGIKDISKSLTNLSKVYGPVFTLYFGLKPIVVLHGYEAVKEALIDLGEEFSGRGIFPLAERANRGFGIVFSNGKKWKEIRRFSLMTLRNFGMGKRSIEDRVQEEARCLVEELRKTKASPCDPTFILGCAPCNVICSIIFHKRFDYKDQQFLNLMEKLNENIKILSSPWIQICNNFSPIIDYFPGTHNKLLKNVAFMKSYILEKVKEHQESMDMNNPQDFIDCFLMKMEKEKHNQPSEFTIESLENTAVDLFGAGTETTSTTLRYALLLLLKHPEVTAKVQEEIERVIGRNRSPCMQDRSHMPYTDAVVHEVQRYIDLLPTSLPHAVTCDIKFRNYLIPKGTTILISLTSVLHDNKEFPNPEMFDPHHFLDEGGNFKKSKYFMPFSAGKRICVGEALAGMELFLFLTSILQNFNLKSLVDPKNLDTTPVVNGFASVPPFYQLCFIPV

SMILES	inhibition (INH) [1]	IC50 [3]	also measured
COc1cc(O)c2c(c1)O[C@H](C1=C[C@H]3C(=O)[C@]4(O)OC[C@H]([C@H]3c3ccc(O)c(OC)c3)[C@H]14)[C@@H](O)C2=O	Active	9.4 µM	Activity (Hepatitis C virus [2]): Active
COc1cc(C2Oc3c(O)cc([C@H]4Oc5cc(O)cc(O)c5C(=O)[C@@H]4O)cc3C2CO)ccc1O (some centres not stated) [SILICRISTIN]	–	> 130 µM	Activity (Hepatitis C virus [4]): inactive
Oc1ccc(/C=C/c2cc(O)cc(O)c2)cc1 [RESVERATROL]	–	10.6 µM	–
COc1cc([C@@H]2Oc3ccc([C@H]4Oc5cc(O)cc(O)c5C(=O)[C@@H]4O)cc3O[C@H]2CO)ccc1O [ISOSILYBIN B]	–	27 µM	Activity (Hepatitis C virus [5]): Active
O=C(O)Cc1ccccc1Nc1c(Cl)cccc1Cl [DICLOFENAC]	56%	–	–
COc1cc(O)c2c(c1)O[C@H](c1ccc3c(c1)O[C@H](c1ccc(O)c(OC)c1)[C@@H](CO)O3)[C@@H](O)C2=O	Active	9.5 µM	Activity (Hepatitis C virus [2]): Active
COc1cc(O)c2c(c1)O[C@H](c1ccc3c(c1)O[C@H](CO)[C@@H](c1ccc(O)c(OC)c1)O3)[C@@H](O)C2=O	–	13.2 µM	Activity (Hepatitis C virus [2]): Active
COc1cc(O)c2c(c1)O[C@H](c1ccc3c(c1)O[C@@H](c1ccc(O)c(OC)c1)[C@H](CO)O3)[C@@H](O)C2=O	Active	12.7 µM	Activity (Hepatitis C virus [2]): Active
COc1cc(O)c2c(c1)O[C@H](c1ccc(O)c3c1[C@@H](CO)[C@H](c1ccc(O)c(OC)c1)O3)[C@@H](O)C2=O	–	27.6 µM	Activity (Hepatitis C virus [4]): Active
COc1cc([C@@H]2[C@H]3CO[C@@]4(O)C(=O)[C@@H]2C=C([C@H]2Oc5cc(O)cc(O)c5C(=O)[C@@H]2O)[C@@H]34)ccc1O [SILIDIANIN]	Active	> 130 µM	Activity (Hepatitis C virus [4]): inactive
COc1cc([C@@H]2Oc3cc([C@H]4Oc5cc(O)cc(O)c5C(=O)[C@@H]4O)ccc3O[C@H]2CO)ccc1O [SILYBIN B]	Active	68.7 µM	Activity (Hepatitis C virus [6]): Active
COc1cc([C@@H]2Oc3c(O)ccc([C@H]4Oc5cc(O)cc(O)c5C(=O)[C@@H]4O)c3[C@H]2CO)ccc1O [ISOSILYCHRISTIN]	–	> 130 µM	Activity (Hepatitis C virus [4]): inactive
COc1cc(O)c2c(c1)O[C@H](c1ccc3c(c1)O[C@@H](CO)[C@H](c1ccc(O)c(OC)c1)O3)[C@@H](O)C2=O	–	18 µM	Activity (Hepatitis C virus [5]): Active
COc1cc(O)c2c(c1)O[C@H](c1cc(O)c3c(c1)[C@@H](CO)[C@H](c1ccc(O)c(OC)c1)O3)[C@@H](O)C2=O	–	66.4 µM	Activity (Hepatitis C virus [7]): Active
COc1cc([C@H]2Oc3ccc([C@H]4Oc5cc(O)cc(O)c5C(=O)[C@@H]4O)cc3O[C@@H]2CO)ccc1O [ISOSILYBIN A]	–	80 µM	inhibition (INH) (Cytochrome P450 2C9): Not Active; Activity (Hepatitis C virus [6]): Active
COc1cc([C@H]2Oc3cc([C@H]4Oc5cc(O)cc(O)c5C(=O)[C@@H]4O)ccc3O[C@@H]2CO)ccc1O [SILYBIN A]	Active	80 µM	Activity (Hepatitis C virus [6]): Active
